Data published in ChEMBL document CHEMBL1143174, “Pharmacomodulation on the 3-acetylursolic acid skeleton: Design, synthesis, and biological evaluation of novel N-{3-[4-(3-aminopropyl)piperazinyl]propyl}-3-O-acetylursolamide derivatives as antimalarial agents” (Bioorg Med Chem, 2008).

Columns and labels:
Plasmodium falciparum [1] = assay: Antimalarial activity against chloroquine-resistant Plasmodium falciparum FcB1 after 24 hrs; type: functional, organism-based; details: FcB1, 24 h
Summary of the method: (§1)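 Asynchronous P. falciparum cultures in human erythrocytes (1% parasitemia, 1% final hematocrit) exposed to serially diluted compounds (DMSO stock, final DMSO ≤0.1%) for 24 h at 37 °C, then 0.5 µCi [3H]hypoxanthine per well added for a further 24 h. Growth inhibition from incorporated radioactivity versus drug-free control on the same plate; IC50 from concentration-response curve, means ± standard deviations of several independent experiments.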

Plasmodium falciparum [2] = assay: Antimalarial activity against chloroquine-sensitive Plasmodium falciparum Thai after 24 hrs; type: functional, organism-based; summary of the method: as §1
MRC5 = assay: Cytotoxicity against human MRC5 cells; type: cell-based
[3] = Selectivity index, IC50 for MRC5 cells to IC50 for chloroquine-resistant Plasmodium falciparum FcB1; type: functional
Summary of the method: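 Ratio of IC50 on MRC-5 human diploid embryonic lung cells to IC50 on FcB1 parasites, the latter from the 24 h drug plus 24 h [3H]hypoxanthine incorporation assay.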

[4] = Resistance index, IC50 for chloroquine-resistant Plasmodium falciparum FcB1 to chloroquine-sensitive Plasmodium falciparum Thai; type: functional
Summary of the method: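 Ratio of IC50 values between the sensitive Thai and resistant FcB1 strains, each from the [3H]hypoxanthine incorporation assay (24 h drug exposure then 24 h label, asynchronous cultures, 1% parasitemia, 1% hematocrit).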

[5] = target: T1, Histidine-rich protein PFHRP-II (Plasmodium falciparum) (UniProt P05227); assay: Inhibition of beta-hematin formation at 5 mM; type: functional
T1 sequence (whole entry): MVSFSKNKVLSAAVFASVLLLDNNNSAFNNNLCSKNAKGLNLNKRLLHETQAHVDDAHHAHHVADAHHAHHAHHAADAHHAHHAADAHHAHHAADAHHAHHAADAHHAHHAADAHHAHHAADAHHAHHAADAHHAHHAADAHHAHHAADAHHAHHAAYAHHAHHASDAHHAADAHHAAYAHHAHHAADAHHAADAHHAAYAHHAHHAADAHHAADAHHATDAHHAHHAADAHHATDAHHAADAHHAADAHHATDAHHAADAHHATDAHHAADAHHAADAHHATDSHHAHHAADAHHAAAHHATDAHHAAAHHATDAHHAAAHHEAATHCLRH

[6] = target: T1, Histidine-rich protein PFHRP-II (Plasmodium falciparum); assay: Inhibition of beta-hematin formation at 10 mM; type: functional
[7] = target: T2, Histidine-rich protein PFHRP-II (Plasmodium falciparum, UniProt P05227); assay: Inhibition of beta-hematin formation; type: functional
T2 sequence (P05227 whole entry): T1 sequence (whole entry)

[8] = target: T1, Histidine-rich protein PFHRP-II (Plasmodium falciparum); assay: Relative chloroquine IC50 for beta-hematin formation; type: functional
[9] = target: T1, Histidine-rich protein PFHRP-II (Plasmodium falciparum); assay: Inhibition of beta-hematin formation at 5.7 mM; type: functional
[10] = target: T1, Histidine-rich protein PFHRP-II (Plasmodium falciparum); assay: Inhibition of beta-hematin formation at 11.4 mM; type: functional
[11] = target: T1, Histidine-rich protein PFHRP-II (Plasmodium falciparum); assay: Inhibition of beta-hematin formation at 1 to 20 mM; type: functional
[12] = target: T1, Histidine-rich protein PFHRP-II (Plasmodium falciparum); assay: Inhibition of beta-hematin formation at 4.2 mM; type: functional
[13] = target: T1, Histidine-rich protein PFHRP-II (Plasmodium falciparum); assay: Inhibition of beta-hematin formation at 8.4; type: functional; details: concentration not given here

Row | SMILES | IC50 (Plasmodium falciparum [1]) | IC50 (Plasmodium falciparum [2]) | IC50 (MRC5) | Selectivity index [3] | Ratio [4] | further results
1 | CC(=O)O[C@H]1CC[C@]2(C)[C@H]3CC=C4[C@@H]5[C@@H](C)[C@H](C)CC[C@]5(C(=O)NCCCN5CCN(CCCN)CC5)CC[C@@]4(C)[C@]3(C)CC[C@H]2C1(C)C | 0.17 µM | 0.46 µM | 1.61 µM | 9.6 | 0.37 | inhibition [5]: 12.9%; inhibition [6]: 24.6%; IC50 [7]: > 20000 µM; Ratio IC50 [8]: > 3.4
2 | CC(=O)O[C@H]1CC[C@]2(C)[C@H]3CC=C4[C@@H]5[C@@H](C)[C@H](C)CC[C@]5(C(=O)NCCCN5CCN(CCCN(Cc6ccc(F)cc6)Cc6ccc(F)cc6)CC5)CC[C@@]4(C)[C@]3(C)CC[C@H]2C1(C)C | 20.3 µM | – | – | – | – | –
3 | C[C@H]1[C@H](C)CC[C@]2(C(=O)NCCCN3CCN(CCCN)CC3)CC[C@]3(C)C(=CC[C@@H]4[C@@]5(C)CC[C@H](O)C(C)(C)[C@@H]5CC[C@]43C)[C@H]12 | 0.32 µM | – | – | – | – | –
4 | CCCN(CCC)CCCN1CCN(CCCNC(=O)[C@]23CC[C@@H](C)[C@H](C)[C@H]2C2=CC[C@@H]4[C@@]5(C)CC[C@H](OC(C)=O)C(C)(C)[C@@H]5CC[C@@]4(C)[C@]2(C)CC3)CC1 | 0.8 µM | 1 µM | 1.96 µM | 2.5 | 0.79 | –
5 | CCCCCCCN(CCCCCCC)CCCN1CCN(CCCNC(=O)[C@]23CC[C@@H](C)[C@H](C)[C@H]2C2=CC[C@@H]4[C@@]5(C)CC[C@H](OC(C)=O)C(C)(C)[C@@H]5CC[C@@]4(C)[C@]2(C)CC3)CC1 | 41.8 µM | – | – | – | – | –
6 | CCCCN(CCCC)CCCN1CCN(CCCNC(=O)[C@]23CC[C@@H](C)[C@H](C)[C@H]2C2=CC[C@@H]4[C@@]5(C)CC[C@H](OC(C)=O)C(C)(C)[C@@H]5CC[C@@]4(C)[C@]2(C)CC3)CC1 | 1 µM | – | – | – | – | –
7 | COc1ccc(CN(CCCN2CCN(CCCNC(=O)[C@]34CC[C@@H](C)[C@H](C)[C@H]3C3=CC[C@@H]5[C@@]6(C)CC[C@H](OC(C)=O)C(C)(C)[C@@H]6CC[C@@]5(C)[C@]3(C)CC4)CC2)Cc2ccc(OC)cc2)cc1 | 6.5 µM | – | – | – | – | –
8 | CC(=O)O[C@H]1CC[C@]2(C)[C@H]3CC=C4[C@@H]5[C@@H](C)[C@H](C)CC[C@]5(C(=O)NCCCN5CCN(CCCN(Cc6ccc([N+](=O)[O-])cc6)Cc6ccc([N+](=O)[O-])cc6)CC5)CC[C@@]4(C)[C@]3(C)CC[C@H]2C1(C)C | 3.57 µM | 3.05 µM | 18.3 µM | 5.1 | 1.17 | inhibition [9]: 3.6%; inhibition [10]: 18.6%; IC50 [7]: > 20000 µM; Ratio IC50 [8]: > 3.4
9 | CC(=O)O[C@H]1CC[C@]2(C)[C@H]3CC=C4[C@@H]5[C@@H](C)[C@H](C)CC[C@]5(C(=O)NCCCN5CCN(CCCN(Cc6ccc(Br)cc6)Cc6ccc(Br)cc6)CC5)CC[C@@]4(C)[C@]3(C)CC[C@H]2C1(C)C | > 100 µM | – | – | – | – | –
10 | CC(=O)O[C@H]1CC[C@]2(C)[C@H]3CC=C4[C@@H]5[C@@H](C)[C@H](C)CC[C@]5(C(=O)NCCCN5CCN(CCCN(CC(C)C)CC(C)C)CC5)CC[C@@]4(C)[C@]3(C)CC[C@H]2C1(C)C | 18.8 µM | – | – | – | – | –
11 | CC(=O)O[C@H]1CC[C@]2(C)[C@H]3CC=C4[C@@H]5[C@@H](C)[C@H](C)CC[C@]5(C(=O)NCCCN5CCN(CCCN(Cc6ccc(Cl)cc6)Cc6ccc(Cl)cc6)CC5)CC[C@@]4(C)[C@]3(C)CC[C@H]2C1(C)C | 46 µM | – | – | – | – | –
12 | CC(=O)O[C@H]1CC[C@]2(C)[C@H]3CC=C4[C@@H]5[C@@H](C)[C@H](C)CC[C@]5(C(=O)O)CC[C@@]4(C)[C@]3(C)CC[C@H]2C1(C)C [O-ACETYLURSOLIC ACID] | 24.9 µM | – | – | – | – | inhibition [11]: 0%
13 | CC(=O)O[C@H]1CC[C@]2(C)[C@H]3CC=C4[C@@H]5[C@@H](C)[C@H](C)CC[C@]5(C(=O)NCCCN5CCN(CCCN(CC6CC6)CC6CC6)CC5)CC[C@@]4(C)[C@]3(C)CC[C@H]2C1(C)C | 0.49 µM | 0.95 µM | 2.53 µM | 5.1 | 0.51 | –
14 | CCN(CC)CCCC(C)Nc1ccnc2cc(Cl)ccc12 (stereo unspecified) | – | – | – | – | – | inhibition [5]: 36.9%; inhibition [6]: 97.4%
15 | CC(=O)O[C@H]1CC[C@]2(C)[C@H]3CC=C4[C@@H]5[C@@H](C)[C@H](C)CC[C@]5(C(=O)NCCCN5CCN(CCCN(Cc6ccccc6)Cc6ccccc6)CC5)CC[C@@]4(C)[C@]3(C)CC[C@H]2C1(C)C | 21.1 µM | – | – | – | – | –
16 | CC(=O)O[C@H]1CC[C@]2(C)[C@H]3CC=C4[C@@H]5[C@@H](C)[C@H](C)CC[C@]5(C(=O)NCCCN5CCN(CCCN(Cc6ccc(O)cc6)Cc6ccc(O)cc6)CC5)CC[C@@]4(C)[C@]3(C)CC[C@H]2C1(C)C | 0.16 µM | 0.35 µM | 1.57 µM | 9.7 | 0.46 | inhibition [12]: 39.6%; inhibition [13]: 82.2%; IC50 [7]: 5250 µM; Ratio IC50 [8]: 0.89
17 | CC(=O)O[C@H]1CC[C@]2(C)[C@H]3CC=C4[C@@H]5[C@@H](C)[C@H](C)CC[C@]5(C(=O)NCCCN5CCN(CCCN(CCCc6ccccc6)CCCc6ccccc6)CC5)CC[C@@]4(C)[C@]3(C)CC[C@H]2C1(C)C | 8.06 µM | – | – | – | – | –
18 | CC(=O)O[C@H]1CC[C@]2(C)[C@H]3CC=C4[C@@H]5[C@@H](C)[C@H](C)CC[C@]5(C(=O)NCCCN5CCN(CCCNCc6ccc(O)cc6)CC5)CC[C@@]4(C)[C@]3(C)CC[C@H]2C1(C)C | 0.08 µM | 0.18 µM | 2.1 µM | 27 | 0.43 | –
19 | C[C@H]1[C@H](C)CC[C@]2(C(=O)O)CC[C@]3(C)C(=CC[C@@H]4[C@@]5(C)CC[C@H](O)C(C)(C)[C@@H]5CC[C@]43C)[C@H]12 [URSOLIC ACID] | 52.9 µM | – | – | – | – | inhibition [5]: 17.9%; IC50 [7]: > 20000 µM; Ratio IC50 [8]: > 3.4
20 | CC(=O)O[C@H]1CC[C@]2(C)[C@H]3CC=C4[C@@H]5[C@@H](C)[C@H](C)CC[C@]5(C(=O)NCCCN5CCN(CCCNCc6ccc([N+](=O)[O-])cc6)CC5)CC[C@@]4(C)[C@]3(C)CC[C@H]2C1(C)C | 1.04 µM | 0.98 µM | 5.39 µM | 5.2 | 1.06 | –
21 | CC(=O)O[C@H]1CC[C@]2(C)[C@H]3CC=C4[C@@H]5[C@@H](C)[C@H](C)CC[C@]5(C(=O)NCCCN5CCN(CCCN(CC6CCCCC6)CC6CCCCC6)CC5)CC[C@@]4(C)[C@]3(C)CC[C@H]2C1(C)C | > 100 µM | – | – | – | – | –
